Like-named read-outs stand apart in the source and are kept apart here.
Key:
[1] = test system: MCF-7 (breast cancer); test: MTT cytotoxicity assay, MCF-7; assay type: cell-based, human; details: read-out: IC50 Breast MCF-7
Outline: (§1)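 Media: EMEM for MCF-7, McCoy's 5a for SaOS-2, RPMI-1640 for K562, each with NaHCO3, sodium pyruvate, 10% fetal calf serum and 1% penicillin/streptomycin. Culture at 37 °C, humidified 5% CO2. Seeded 5×10^3 cells/well and exposed to graded test compound for 72 h. MTT for 4 h, DMSO solubilisation, A570. IC50 from percent survival; mean ± SD, 2–3 experiments in triplicate.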

[2] = test system: breast carcinoma cell line MDA-MB-231; test: MTT cytotoxicity assay, MDA-MB-231; assay type: cell-based; details: read-out: IC50 Breast MDAMB-231
Outline: (§2)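 Cells grown as adherent monolayers in DMEM with 10% FBS at 37 °C under humidified 5% CO2. Cells were trypsin-harvested and seeded at 5×10^3 per well, then graded concentrations of test compound were added for 72 h. MTT (4 mg/mL solution) was added for 4 h, formazan dissolved in DMSO and A570 read. IC50 derived from percent survival; mean ± SD, 2–3 experiments in triplicate.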

[3] = test system: breast carcinoma cell line MDA-MB-468; test: MTT cytotoxicity assay, MDA-MB-468; assay type: cell-based; details: read-out: IC50 Breast MDAMB-468
Outline: as §2

[4] = test system: prostatic cancer cell line DU-145; test: MTT cytotoxicity assay, DU-145; assay type: cell-based; details: read-out: IC50 Prostate DU-145
Outline: as §2

[5] = test system: pancreatic cancer cell line PANC-1; test: MTT cytotoxicity assay, PANC-1; assay type: cell-based; details: read-out: IC50 Pancreas PANC-1
Outline: as §2

[6] = test system: K562 (myelogenous leukemia); test: MTT cytotoxicity assay, K562; assay type: cell-based, human; details: read-out: IC50 Blood K562
Outline: as §1

[7] = test system: SaOS-2 (osteosarcoma); test: MTT cytotoxicity assay, SaOS-2; assay type: cell-based, human; details: read-out: IC50 Bone SaoS2
Outline: as §1

[8] = test system: colon carcinoma cell line HCT-15; test: MTT cytotoxicity assay, HCT-15; assay type: cell-based; details: read-out: IC50 Colon HCT15
Outline: as §2

[9] = test system: Lung cancer cell line A549; test: MTT cytotoxicity assay, A549; assay type: cell-based
[10] = test system: human embryonic kidney cells HEK293; test: MTT cytotoxicity assay, HEK293; assay type: cell-based; details: read-out: IC50 Normal HEK293
Outline: as §2

[11] = molecular target: T1, COX-1 (Ovis aries, UniProt P05979); test: COX-1 inhibition, chromogenic TMPD oxidation assay; assay type: biochemical, Ram
T1 sequence (P05979 25-600): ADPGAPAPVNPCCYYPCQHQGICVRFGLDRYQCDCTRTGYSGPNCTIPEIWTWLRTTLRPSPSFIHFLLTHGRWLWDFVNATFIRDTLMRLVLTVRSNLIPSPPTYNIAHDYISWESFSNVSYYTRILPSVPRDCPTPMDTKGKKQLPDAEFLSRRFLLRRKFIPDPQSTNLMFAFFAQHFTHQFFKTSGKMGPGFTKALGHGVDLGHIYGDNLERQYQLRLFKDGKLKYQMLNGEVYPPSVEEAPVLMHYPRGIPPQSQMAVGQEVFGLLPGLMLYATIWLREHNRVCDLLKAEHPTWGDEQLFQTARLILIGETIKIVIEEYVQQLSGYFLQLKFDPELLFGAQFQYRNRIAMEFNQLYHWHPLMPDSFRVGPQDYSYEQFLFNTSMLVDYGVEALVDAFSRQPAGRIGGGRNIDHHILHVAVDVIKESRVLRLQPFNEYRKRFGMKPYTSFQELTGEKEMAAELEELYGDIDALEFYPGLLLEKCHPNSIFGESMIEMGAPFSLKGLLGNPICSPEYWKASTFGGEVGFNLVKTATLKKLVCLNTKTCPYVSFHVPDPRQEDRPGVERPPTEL

[12] = molecular target: T2, Recombinant human COX-2 (Homo sapiens, UniProt P35354); test: biochemical; assay type: biochemical; details: for Selectivity ratio COX-2/COX-1: ratio of IC50 COX-2 to IC50 COX-1; for IC50: TMPD oxidation at 603 nm
T2 sequence (P35354 18-604): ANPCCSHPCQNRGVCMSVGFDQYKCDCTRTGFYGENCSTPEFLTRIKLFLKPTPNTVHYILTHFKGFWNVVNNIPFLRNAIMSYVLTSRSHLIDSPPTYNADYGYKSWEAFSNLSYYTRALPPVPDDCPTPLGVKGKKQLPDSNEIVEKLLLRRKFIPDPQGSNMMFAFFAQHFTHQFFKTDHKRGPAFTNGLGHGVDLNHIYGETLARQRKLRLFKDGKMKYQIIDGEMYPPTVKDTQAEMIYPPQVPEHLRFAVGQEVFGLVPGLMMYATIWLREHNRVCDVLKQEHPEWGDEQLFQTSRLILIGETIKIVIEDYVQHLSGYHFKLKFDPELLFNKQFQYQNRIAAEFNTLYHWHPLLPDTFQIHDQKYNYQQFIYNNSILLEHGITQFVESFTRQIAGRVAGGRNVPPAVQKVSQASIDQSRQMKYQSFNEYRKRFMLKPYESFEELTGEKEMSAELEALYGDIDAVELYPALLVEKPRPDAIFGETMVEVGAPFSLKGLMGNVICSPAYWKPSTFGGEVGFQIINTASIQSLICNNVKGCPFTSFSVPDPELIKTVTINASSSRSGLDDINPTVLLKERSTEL

[13] = test system: mouse fibroblast KB-31; test: MTT cytotoxicity assay, KB-31; assay type: cell-based; details: KB 3-1, 72 h, read-out: IC50 Mouse fibroblast KB-31
Outline: as §2

[14] = MTT, 72 h incubation, non-cancerous cell line
[15] = read-out: IC50 COX-1, COX-1 from Ram seminal vesicles, TMPD oxidation at 603 nm
[16] = read-out: IC50 COX-2, recombinant human COX-2
[17] = Homo sapiens, A549, read-out: IC50 Lung A549
[18] = IC50 COX-2, recombinant human COX-2

Selectivity ratio COX-2/COX-1 [12]	IC50 [11]	IC50 [12, 18]	Compound	IC50 ([1]; MTT, 72 h incubation)	IC50 ([2]; MTT, 72 h incubation)	IC50 ([3]; MTT, 72 h incubation)	IC50 ([4]; MTT, 72 h incubation)	IC50 ([5]; MTT, 72 h incubation)	IC50 ([6]; MTT, 72 h incubation)	IC50 ([1]; Homo sapiens, MCF7, 72 h)	IC50 ([2]; Homo sapiens, MDA-MB-231, 72 h)	IC50 ([3]; Homo sapiens, MDA-MB-468, 72 h)	IC50 ([4]; Homo sapiens, DU-145, 72 h)	IC50 ([5]; Homo sapiens, PANC-1, 72 h)	IC50 ([6]; Homo sapiens, K562, 72 h)	IC50 ([7]; Homo sapiens, SAOS-2, 72 h)	IC50 ([8]; Homo sapiens, HCT-15, 72 h)	IC50 [9, 17]	IC50 ([10]; Homo sapiens, HEK293, 72 h)	IC50 [13]	also measured
16.58			5-(3-(4-Fluorophenyl)-3H-imidazo[4,5-b]pyridin-2-yl)-2-methoxyphenol [Compound 3e]	60 µM	> 100 µM	78.8 µM	> 100 µM	> 100 µM	53 µM												IC50 ([7]; MTT, 72 h incubation): 62.5 µM; IC50 ([8]; MTT, 72 h incubation): > 100 µM; IC50 ([9]; read-out: IC50 Lung A549, MTT): > 100 µM; IC50 [10, 14]: > 100 µM; IC50 [11, 15]: 16.8 ± 0.1 µM; IC50 [12, 16]: 279 ± 7.2 µM
0.42	36 ± 1.4 µM	15.1 ± 0.9 µM	Fc1ccc(-n2c(-c3cccc(C(F)(F)F)c3)nc3cccnc32)cc1 [Compound 3c, 3-(4-Fluorophenyl)-2-(3-(trifluoromethyl)phenyl)-3H-imidazo[4,5-b]pyridine]							44 µM	> 100 µM	> 100 µM	> 100 µM	> 100 µM	42 µM	52.5 µM	> 100 µM	> 100 µM	> 100 µM	> 100 µM	
0.60			4-(3-(4-Fluorophenyl)-3H-imidazo[4,5-b]pyridin-2-yl)-2-methoxyphenol [Compound 3d]	72 µM	> 100 µM	> 100 µM	> 100 µM	> 100 µM	57 µM												IC50 ([7]; MTT, 72 h incubation): 71.5 µM; IC50 ([8]; MTT, 72 h incubation): > 100 µM; IC50 ([9]; read-out: IC50 Lung A549, MTT): > 100 µM; IC50 [10, 14]: > 100 µM; IC50 [11, 15]: 42.7 ± 2.5 µM; IC50 [12, 16]: 25.6 ± 1 µM
0.42	21.8 ± 1.1 µM	9.2 ± 0.02 µM	FC(F)(F)c1cccc(-c2nc3cccnc3n2-c2ccc(Cl)cc2)c1 [Compound 3f, 3-(4-Chlorophenyl)-2-(3-(trifluoromethyl)phenyl)-3H-imidazo[4,5-b]pyridine]							49.9 µM	> 100 µM	> 100 µM	> 100 µM	> 100 µM	43 µM	53.5 µM	> 100 µM	> 100 µM	> 100 µM	> 100 µM	selectivity for COX-2 over COX-1 ([12]; from IC50 values against COX-2 and COX-1): 2 fold

The remaining lines, values behind:

Compound	Selectivity ratio COX-2/COX-1 [12]	IC50 [11]	IC50 [12, 18]	IC50 ([1]; MTT, 72 h incubation)	IC50 ([2]; MTT, 72 h incubation)	IC50 ([3]; MTT, 72 h incubation)	IC50 ([4]; MTT, 72 h incubation)	IC50 ([5]; MTT, 72 h incubation)	IC50 ([6]; MTT, 72 h incubation)	IC50 ([1]; Homo sapiens, MCF7, 72 h)	IC50 ([2]; Homo sapiens, MDA-MB-231, 72 h)	IC50 ([3]; Homo sapiens, MDA-MB-468, 72 h)	IC50 ([4]; Homo sapiens, DU-145, 72 h)	IC50 ([5]; Homo sapiens, PANC-1, 72 h)	IC50 ([6]; Homo sapiens, K562, 72 h)	IC50 ([7]; Homo sapiens, SAOS-2, 72 h)	IC50 ([8]; Homo sapiens, HCT-15, 72 h)	IC50 [9, 17]	IC50 ([10]; Homo sapiens, HEK293, 72 h)	IC50 [13]	also measured
Oc1cccc(-c2nc3cccnc3n2-c2ccc(F)cc2)c1 [Compound 3a, 3-(3-(4-Fluorophenyl)-3H-imidazo[4,5-b]pyridin-2-yl)phenol]	3.59	10 ± 0.01 µM	35.9 ± 2 µM							61.5 µM	> 100 µM	> 100 µM	> 100 µM	> 100 µM	49 µM	64 µM	> 100 µM	> 100 µM	> 100 µM	> 100 µM	
5-(3-(3,4-Dimethoxyphenyl)-3H-imidazo[4,5-b]pyridin-2-yl)-2-methoxyphenol [Compound 3h]	0.83			53 µM	> 100 µM	> 100 µM	> 100 µM	57.7 µM	54.5 µM												IC50 ([7]; MTT, 72 h incubation): 59 µM; IC50 ([8]; MTT, 72 h incubation): 66.9 µM; IC50 ([9]; read-out: IC50 Lung A549, MTT): > 100 µM; IC50 [10, 14]: 80 µM; IC50 [11, 15]: 18.5 µM; IC50 [12, 16]: 15.4 ± 3.1 µM
COc1cc(-c2nc3cccnc3n2-c2ccc(Cl)cc2)cc(OC)c1OC [Compound 3g, 3-(4-Chlorophenyl)-2-(3,4,5-trimethoxyphenyl)-3H-imidazo[4,5-b]pyridine]	1.17	19.1 ± 0.3 µM	22.4 ± 2.5 µM							56 µM	> 100 µM	69.3 µM	> 100 µM	83.5 µM	47 µM	55 µM	> 100 µM	> 100 µM	> 100 µM	64.4 µM	
COc1cccc(-c2nc3cccnc3n2-c2ccc(F)cc2)c1 [Compound 3b, 3-(4-Fluorophenyl)-2-(3-methoxyphenyl)-3H-imidazo[4,5-b]pyridine]		15 ± 0.13 µM								69 µM	> 100 µM	66.5 µM	> 100 µM	> 100 µM	46 µM	67 µM	> 100 µM	> 100 µM	> 100 µM	75 µM	

Reference: article PMC5237703 (Acta Pharmaceutica Sinica. B, 2016)
